In ChEMBL document CHEMBL3228045, “1-(Dichloroacetyl)-1,2,3,4-tetrahydro-6-quinolinol esters. New potent antiamebic agents” (J Med Chem, 1979) one finds ED50 and Activity data, which are given here for 17 compounds.

The nature of series [1]: Antiamebic activity against Entamoeba criceti infected in hamster assessed as reduction of trophozoites in cecum administered intragastric gavage bid for three consecutive days by microscopy. As to conditions: Caecum, po. In kind it is functional. The method, boiled down: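 Vehicle: 10% gelatin suspension, given by intragastric gavage in two split portions daily (morning and afternoon) for 3 consecutive days, dosed as (mg/kg)/day. Colony infection rate was at least 90%. Five hamsters per group at three twofold dose levels. The day after the last dose, cecal-wall scrapings in saline were examined microscopically at 43×. An animal with no trophozoites counted as cleared.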

Series [2] is described as follows: Antiamebic activity against trophozoite form of Entamoeba criceti infected in hamster assessed as reduction in spontaneous infection in cecum administered intragastric gavage as single dose by microscopy. In kind it is functional. The conditions noted are these: Caecum, po. The method, boiled down: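 Hamsters with spontaneous Entamoeba criceti infection were given one oral dose of drug. ED50 is reported ± SE in mg/kg po.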

Series [3] is described as follows: Antiamebic activity against Entamoeba criceti infected in hamster assessed as reduction of trophozoites in cecum administered intragastric gavage as four dose by microscopy. In kind it is functional. As to conditions: Caecum, po.
A further series relates to Hamster. Kind of series: Toxicity in hamster assessed as mortality at 10 mg/kg, po by acute test. In kind it is organism-based. Further details: dose 10 mg/kg, route oral. As to conditions: cricetinae, in vivo.
Another series concerns Rattus norvegicus. In words: Toxicity in rat assessed as mortality at 10 mg/kg, po by acute test. As to conditions: in vivo. Further details: dose 10 mg/kg, route oral. In kind it is organism-based.

In general, ED50 refers to the dose at which the effect has come halfway, by size or by number of responders. Turning to `O=C(Oc1ccc2c(c1)CCCN2C(=O)C(Cl)Cl)c1ccccc1`, the results for the ED50 in series [1] and in series [2] were 0.2 mg/kg and 1.6 mg/kg, respectively. As for `O=C(C(Cl)Cl)N1CCCc2cc(O)ccc21`, in series [1], the median effective dose (ED50) turned out to be 1.2 mg/kg. Regarding `O=C(Oc1ccc2c(c1)CCCN2C(=O)C(Cl)Cl)c1cccs1`, the ED50 in series [1] was found to be 0.16 mg/kg; in series [2], 4.8 mg/kg. Turning to `CCCC(=O)Oc1ccc2c(c1)CCCN2C(=O)C(Cl)Cl`, in series [1], the ED50 was determined as 0.75 mg/kg. The same measure, in the same setting: the value for `CCCCCC(=O)Oc1ccc2c(c1)CCCN2C(=O)C(Cl)Cl` was 1.75 mg/kg; that for `CNC(=O)Oc1ccc2c(c1)CCCN2C(=O)C(Cl)Cl` was 5.7 mg/kg; that for `O=C(C(Cl)Cl)N1CCCc2c1ccc(O)c2Cl` was 0.5 mg/kg. The same measure, in the same setting: the same measure for `O=C(C(Cl)Cl)N1CCCc2c1ccc(O)c2Br`: 0.56 mg/kg; for `O=C(Oc1ccc2c(c1Cl)CCCN2C(=O)C(Cl)Cl)c1cccs1`: 0.22 mg/kg. On the same count and under the same terms, the same measure for `O=C(Oc1ccc2c(c1Cl)CCCN2C(=O)C(Cl)Cl)c1ccco1`: 0.21 mg/kg. With `O=C(Oc1ccc2c(c1Br)CCCN2C(=O)C(Cl)Cl)c1cccs1`, the ED50 in series [1] was found to be 1.24 mg/kg. For the compound `O=C(Oc1ccc2c(c1Br)CCCN2C(=O)C(Cl)Cl)c1ccco1`, the ED50 in series [1] worked out at 0.39 mg/kg. Same read-out and setting: the value for `O=C(CCl)N1CCCc2cc(O)ccc21` was 2 mg/kg; that for `O=C(N1CCCc2cc(O)ccc21)C(Cl)(Cl)Cl` was 3 mg/kg; that for `CN(C(=O)C(Cl)Cl)c1ccc(OC(=O)c2ccco2)cc1` [DILOXANIDE FUROATE] was above 3.2 mg/kg. As for `CCOCCN(Cc1ccc(Oc2ccc([N+](=O)[O-])cc2)cc1)C(=O)C(Cl)Cl` [ETOFAMIDE], the median effective dose (ED50) in series [3] stood at 0.38 mg/kg.

As to `O=C(Oc1ccc2c(c1)CCCN2C(=O)C(Cl)Cl)c1ccco1` [QUINFAMIDE], the results for the 50% effective dose (ED50) in series [1] and in series [2] were 0.2 mg/kg and 0.75 mg/kg, respectively. The Activity result with Hamster and in the series with Rattus norvegicus was “Non-toxic” each time.
